Bim-Bcl-W = disrupts Bim peptide binding to human Bcl-W; AID 952; bead-based flow cytometry; Q92843; actives 0.02% (n = 190,000); inhibition, % at 10 µM;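 also: 0% = bound tracer without compound and 100% = peptide blocker; higher means less fluorescent Bim peptide bound to Bcl-W beads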
Target sequence (Q92843 whole entry, looked up): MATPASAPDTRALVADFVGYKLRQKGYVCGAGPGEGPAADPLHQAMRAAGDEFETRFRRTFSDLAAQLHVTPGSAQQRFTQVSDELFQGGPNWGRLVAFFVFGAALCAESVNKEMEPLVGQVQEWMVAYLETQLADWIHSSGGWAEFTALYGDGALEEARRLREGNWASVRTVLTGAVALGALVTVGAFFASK
Bcl-B Bim block = human Bim-Bcl-B interaction inhibition; inhibition, % at 10 µM; actives 0.073% (n = 190,000); AID 951; Q9HD36; bead-based flow cytometry, Bim peptide-Bcl-B binding;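 also: 0% = tracer peptide without compound and 100% = reference inhibitor peptide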
Bcl-2 Bim block = human Bim-Bcl-2 interaction inhibition; inhibition, % at 10 µM; actives 0.06% (n = 190,000); Bead-based flow cytometry, Bim peptide-Bcl-2 binding; P10415; in the data active = inhibition above about 40%;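 also: 0% = no compound wells with probe peptide and 100% = reference peptide inhibitor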
Biofilm kill mix = mixtures killing C. albicans biofilm; C. albicans biofilm persisters + clotrimazole, fluorescence viability; primary screen in compound mixtures of four per well; inhibition, % at 7.6 µM; actives 0.02% (n = 120,000); AID 1242;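 active = inhibition above 30.3% in the primary screen of four-compound pools, then above 30% when the compound was retested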;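 also: compounds exposed to preformed 24 h biofilms for 48 h; 0% = untreated biofilm control and 100% = clotrimazole plus chlorhexidine kill blank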
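Test system: C. albicans CAF4-2 wild-type biofilms; buffer or medium: RPMI/MOPS medium, pH 7.0; schedule: 24 h biofilm formation, then 48 h compound exposure, 37 °C; detection: Alamar Blue fluorescence; measure: percent inhibition of biofilm viability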
Bim-Bfl-1 = disrupts Bim binding to human Bfl-1; Q16548; Bead-based flow cytometry, Bim-Bfl-1 binding inhibition; inhibition, % at 10 µM; actives 0.12% (n = 190,000);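 also: 0% = wells without compound plus tracer and 100% = blocker peptide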
Bcl-XL Bim block = disrupts Bim peptide binding to human Bcl-XL | Q07817 | bead flow cytometry, fluorescence | inhibition, % at 10 µM | actives 0.04% (n = 190,000) | AID 1007
* hit, by the source's call; x = no result given. Sampled rows, rich in hits. Any-hit rate of the full collection: about 0.17%. Rule as the data show it, unless noted: active = inhibition above about 40%.

SMILES	Bim-Bcl-W	Bcl-B Bim block	Bcl-2 Bim block	Biofilm kill mix	Bim-Bfl-1	Bcl-XL Bim block
C=CCn1c(O)c(C(C)=NC2CCN(Cc3ccccc3)CC2)c(=O)[nH]c1=O	x	x	x	9	x	x
COP(=O)(CC(=O)O)c1ccccc1 (stereo not drawn)	36	95*	26	x	-3	51*
c1ccc(-c2nc(N3CCOCC3)s[n+]2-c2ccccc2)cc1	7	-44	14	19	52*	9
CCC(C)NC(=O)CN1C(=O)CN=C(c2ccccc2)c2ccccc21 (stereo not drawn)	-1	-2	-1	-5	-5	0

Screening results from PubChem BioAssay.
